SR-BI DiI inh – inhibitors of SR-BI mediated HDL lipid uptake, primary screen, ldlA[mSR-BI] cells, fluorescence, single point; ldlA[mSR-BI] CHO cells, DiI-HDL uptake fluorescence, 3 h; inhibition, % at 12.5 µM; 320,000 tested, 0.96% active;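 active = mean replicate inhibition of at least 70% and a set share of replicates each scoring 70 or more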
Target sequence (Q61009 whole entry, looked up): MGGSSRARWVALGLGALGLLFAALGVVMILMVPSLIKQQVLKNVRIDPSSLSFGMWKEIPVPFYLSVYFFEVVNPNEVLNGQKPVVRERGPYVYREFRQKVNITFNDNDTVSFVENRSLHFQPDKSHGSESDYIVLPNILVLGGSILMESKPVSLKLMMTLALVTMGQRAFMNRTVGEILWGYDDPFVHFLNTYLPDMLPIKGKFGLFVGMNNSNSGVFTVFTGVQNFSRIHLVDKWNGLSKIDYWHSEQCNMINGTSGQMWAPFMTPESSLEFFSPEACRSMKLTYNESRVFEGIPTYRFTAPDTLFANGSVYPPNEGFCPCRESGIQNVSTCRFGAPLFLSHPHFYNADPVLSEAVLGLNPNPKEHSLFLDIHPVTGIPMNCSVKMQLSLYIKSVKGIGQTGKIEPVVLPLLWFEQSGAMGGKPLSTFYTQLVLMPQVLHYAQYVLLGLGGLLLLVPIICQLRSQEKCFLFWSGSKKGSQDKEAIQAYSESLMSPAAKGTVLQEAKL
C2C12 statin – suppressors of statin myotoxicity in C2C12 myotubes, primary screen, cell-based, single point, plate reader; C2C12 myotubes + simvastatin, ATP luminescence, 48 h; scaled: DMSO 0, geranylgeraniol control 100; rescue of ATP level, % at 7.49 µM; 330,000 tested, 0.78% active;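 active = mean ATP rescue above about 67%, or every replicate alone reaching that limit, limit read from the data, passing the limit was not always enough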;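 note: myotubes were challenged with 10 µM simvastatin during compound exposure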
SR-BI DiI-HDL act – activators of SR-BI mediated DiI-HDL uptake, primary screen, ldlA[mSR-BI] CHO cells, DiI fluorescence; 3 h; 100 = double the neutral-control signal; activation, % at 12.5 µM; 320,000 tested, 0.096% active; AID 504775, 2011;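 active = mean replicate activation of at least 60% and every replicate at or above 60%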
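system = CHO ldlA[mSR-BI] cells, LDL receptor-null, SR-BI overexpressing | medium = Ham's F12 with 0.5% BSA, HEPES 25 mM, pH 7.4 | probe or stimulus = DiI-HDL 10 µg/mL | compound dosing = single-point compound dose | incubation = compound exposure 3 h, 37 °C | technique = DiI fluorescence, bottom read | read-out = cell-associated DiI fluorescence as measure of HDL uptake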
Vif imaging – HIV Vif self-association inhibitors, primary screen, imaging, HEK293T, single point; inhibition, % at 7.49 µM; HEK293T cells, Vif self-association by quenched fluorescence, 24 h; 340,000 tested, 0.35% active; in the data active = inhibition above about 50%, passing the limit was not always enough
A number is an active result; - = inactive; ? = inconclusive; . = not tested or not shown. A selection: hits, their analogues and other compounds. The true share with any hit is near 1.7%.

SMILES | SR-BI DiI inh | C2C12 statin | SR-BI DiI-HDL act | Vif imaging
COc1cc2c(cc1NC(=O)c1ccncc1)oc1ccccc12 | 78 | . | - | -
COCC(=O)N(C)C[C@H]1Oc2ncc(C#Cc3ccccc3)cc2C(=O)N([C@H](C)CO)C[C@@H]1C | . | - | . | .
O=S(=O)(N[C@@H]1CC[C@@H](CCn2cc(C3(O)CCCC3)nn2)O[C@@H]1CO)c1ccccc1 | . | - | . | .
Cc1cccc(CN(C)C[C@@H]2Oc3ncc(-c4cc5ccccc5o4)cc3C(=O)N([C@H](C)CO)C[C@@H]2C)c1 | . | - | . | .
C[C@@H]1CN([C@H](C)CO)S(=O)(=O)c2ccc(-c3ccccc3)cc2O[C@@H]1CN(C)C(=O)Cc1ccccc1 | . | - | . | .
C[C@@H]1CN([C@@H](C)CO)C(=O)c2cc(C#CC3(O)CCCC3)cnc2O[C@@H]1CN(C)C(=O)Cc1cccnc1 | . | - | . | .
CC1Cc2ccccc2N1C(=O)CSc1nnnn1C (configuration not stated) | - | - | - | .
Cc1ccc(NC(=O)c2cc3cccc([N+](=O)[O-])c3[nH]2)cc1 | 79 | . | - | -
C[C@@H]1CN([C@H](C)CO)C(=O)c2cc(NC(=O)NC3CCCCC3)ccc2O[C@H]1CN(C)C(=O)Nc1ccc(C(F)(F)F)cc1 | . | - | . | .
COc1ccccc1-n1c(C)cc(SC)c(C(C)=O)c1=S | - | 97.7 | - | -
COCc1cn(CC[C@H]2CC[C@@H](NC(=O)Nc3ccc(F)cc3)[C@H](CO)O2)nn1 | . | - | . | .
FC(F)(F)c1cccc(-c2nnc(-c3ccccc3)c(N3CCOCC3)n2)c1 | - | 134 | - | -
O=C(N/N=C/c1ccccn1)c1ccc(Br)o1 | - | - | - | -
Cn1c(SCC(=O)c2ccc(F)cc2)nnc1-c1cnccn1 | - | - | - | 122
O=C(Nc1sc2c(c1-c1nc3ccccc3[nH]1)CCCC2)C1CCCC1 | 89 | - | - | -
C[C@@H]1CN([C@H](C)CO)C(=O)Cc2cc(NC(=O)C3CC3)ccc2O[C@@H]1CN(C)C(=O)Nc1ccccc1 | . | - | . | .
CCOc1ccc2ccccc2c1/C=N\NC(=O)c1ccc([N+](=O)[O-])cc1 | 78 | - | - | -
O=C(CSc1nc(-c2ccc(F)cc2)cc(C(F)(F)F)n1)NCCN1CCOCC1 | 73.0 | - | - | -
Cc1cccc(C(=O)N[C@H](C(=O)Nc2nc3ccccc3[nH]2)C(C)C)c1 | - | . | - | 78.5
Cc1ccc2oc(=O)c(/C=C(\O)c3cccs3)nc2c1 | . | . | . | 89
C[C@H](O)C#Cc1cnc2c(c1)C(=O)N([C@@H](C)CO)C[C@@H](C)[C@H](CN(C)C(=O)CC1CC1)O2 | . | - | . | .
Cc1ccc(O)c(NC2=C(Cl)C(=O)N(Cc3ccccc3)C2=O)c1 | 76.5 | . | - | -
Brc1ccc(CN2C3=NCCCN3c3ccccc32)cc1 | - | . | - | -
C[C@@H]1CN([C@H](C)CO)C(=O)Cc2cc(NC(=O)NC3CCCCC3)ccc2O[C@H]1CN(C)S(=O)(=O)c1ccc(F)cc1 | . | - | . | .
CCCNC(=O)c1ccc(SCC(=O)N(CC)CC)c([N+](=O)[O-])c1 | - | - | - | 65
SMILES | SR-BI DiI inh | C2C12 statin | SR-BI DiI-HDL act | Vif imaging
Cn1nccc1C(=O)N/N=C/c1c(O)ccc2ccccc12 | 105 | - | - | -
O=C(Nc1ccc(S(=O)(=O)Nc2ccccn2)cc1)c1cccc(Cl)c1 | . | 74.4 | . | ?
COc1cc(OC)c(C(=O)Nc2ccc3ccccc3c2)cc1OC | - | - | - | -
COc1ccc(C(=O)c2sc3nc(-c4ccccc4)ccc3c2N)cc1OC | - | - | - | -
CCCNC(=O)[C@H]1[C@H](CO)[C@H]2Cn3c(ccc(/C=C/c4ccccc4)c3=O)[C@@H]1N2C(C)=O | . | - | . | .
C[C@@H]1CN([C@@H](C)CO)C(=O)c2cc(-c3ccc(F)cc3)cnc2O[C@@H]1CN(C)Cc1ccc(F)cc1 | . | - | . | .
Cc1ccc(C)c(OCC(O)CN2CCC(C)CC2)c1C (configuration not stated) | - | 111 | - | -
Cc1cc(C)c(NC(=O)COC(=O)c2cc([N+](=O)[O-])ccc2N2CCOCC2)c(C)c1 | - | - | - | -
CCOC(=O)c1ccc(-c2c(C(=O)OCC)oc3cc(O)c(CC)cc3c2=O)o1 | - | 100.4 | - | -

Bioassay records from PubChem BioAssay.
